From the EternaBench riboswitch data

Tested on: MS2 coat protein
Experiment: apparent Kd, MS2 coat protein; higher = weaker binding; RNA-MaP array
Method in brief: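 Sequenced DNA templates on an Illumina sequencing chip were transcribed into the designed RNAs. These were incubated at room temperature in Tris-HCl pH 7.5 buffer containing KCl, MgCl2, BSA, DTT, tRNA and Tween20 with fluorescently labeled MS2 coat protein at 1.5 nM to 3 μM, with or without input ligand. Apparent Kd is the median of binding-curve fits per cluster, and designs with fewer than 10 clusters measured were excluded.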

[1] = designed as: ON switch for flavin mononucleotide, no ligand
[2] = ligand present: flavin mononucleotide, designed as: ON switch for flavin mononucleotide
[3] = designed as: OFF switch for flavin mononucleotide, no ligand
[4] = ligand present: flavin mononucleotide, designed as: OFF switch for flavin mononucleotide
[5] = designed as: OFF switch for theophylline, no ligand
[6] = ligand present: theophylline, designed as: OFF switch for theophylline
[7] = designed as: OFF switch for tryptophan, no ligand
[8] = ligand present: tryptophan, designed as: OFF switch for tryptophan

With “GGAAAACACAAGAAGGCGUCGGACUGGGCGAGACGAGGAUAUUGUAGCUCUAAUCGUGGACAGACAUGAGGAUCACCCAUGUCG” the “apparent Kd” value [1] was 7.93 nM and the “apparent Kd” value [2] was 6.18 nM.

“UAUAAGGGUCAGAAGGCAGUGGCGCAGAAUGACUGAGGAUAUGAUAACCGGUAAUUUAACAUGAGGAUCACCCAUGUCUACAAC” was tested, and the “apparent Kd” value [1] was 11.7 nM and the “apparent Kd” value [2] was 10.2 nM.

With “AACAGUAUUAUAGAUACCAGCAGGUCAUAAGACAUGAGGAUCACCCAUGUGAAUGAGGUAUGCCCUUGGCAGCUAUGAGGUCCUC” the “apparent Kd” value (designed as: ON switch for theophylline, no ligand) was 173 nM and the “apparent Kd” value (ligand present: theophylline, designed as: ON switch for theophylline) was 128 nM.

For “CCUUUAGAUGUGAGGAUAUGUACUUGACUUUCAUGACAGAAGGCACAUGAGGAUCACCCAUGUAGUGUCAUUGG”, the “apparent Kd” value [3] was 10.4 nM and the “apparent Kd” value [4] was 36.4 nM.

In the case of “AUAACACAUGAGGAUCACCCAUGUAAGGAUAUAGUAGCAAUGGAAAGAAAUCUAUCCUCUAGAAGGUACACGGC”, the “apparent Kd” value [3] is reported as 18.5 nM and the “apparent Kd” value [4] is reported as 15.3 nM.

With “GGAUCGCUCUACAUGAGGAUCACCCAUGUGACUGAGCUAGAUAGAAGGAGAUGGCGAAAUACUUUCUAGGAUAUAUUGUAGCUA” the “apparent Kd” value [3] was 8.05 nM and the “apparent Kd” value [4] was 8.08 nM.

For “UGCGACAAGUGAAUACUUUGUUCUAGAGAUACCAGUUCCCGAGUGAACCCUUGGCAGCUCCCAACAUGAGGAUCACCCAUGUAUU”, the “apparent Kd” value [5] was 14.5 nM and the “apparent Kd” value [6] was 28.5 nM.

For “ACGGCAUGGAAGAAGGAGUACAUGAGGAUCACCCAUGUAGGGUAGCGCGUCCACAUCCAAUAAGACUAGGAUAUUCUUGCAGAU”, the “apparent Kd” value [3] was 39.8 nM and the “apparent Kd” value [4] was 83.2 nM.

With “AAGUCGCAAGGAUAUACAGUAAGGGUUCGGAUGGGAAGCUUACAUGAGGAUCACCCAUGUAGAAGGUGCAUUCA” the “apparent Kd” value [3] was 26.9 nM and the “apparent Kd” value [4] was 31.4 nM.

With “AUAACUGCAGGAUAUACAGGAACGCCUAGAAGGAUCCUGGAACAUGAGGAUCACCCAUGUAGAAGGGCACGUUU” the “apparent Kd” value [3] was 12.3 nM and the “apparent Kd” value [4] was 14.4 nM.

In the case of “UAAUCCAACUCGUAAUGACAUGAGGAUCACCCAUGUGAGCGUGAGGAUAUUGUAAGCUAGGAGGUCAAGAAGGCACGCCAGGAG”, the “apparent Kd” value [3] is reported as 9.1 nM and the “apparent Kd” value [4] is reported as 10 nM.

For “GGACAAGAAGAGAAGGGCUUACCAAACCUCAACAUGAGGAUCACCCAUGUCAAAGUGGAAGCAUAGCAGGAUAUCUAACAGCGC”, the “apparent Kd” value [3] was 8.09 nM and the “apparent Kd” value [4] was 7.72 nM.

In the case of “CCGGCGCGAUUAUGGGUUUGCUUUUACGAUACCAGCCGCGUUCCGGGCCCUUGGCAGCGUGUAACAUGAGGAUCACCCAUGUUCA”, the “apparent Kd” value [6] is reported as 13.2 nM.

“GCGACACUCACGGCCGCCACUGAUUAGCCCAGUAUGGAGCCCACACAUGAGGAUCACCCAUGUCACAGGACCGGGUGGGUCUAUU” was tested, and the “apparent Kd” value (designed as: ON switch for tryptophan, no ligand) was 25.8 nM and the “apparent Kd” value (ligand present: tryptophan, designed as: ON switch for tryptophan) was 26.8 nM.

“CCCAGGAUUCAAGGAUAUCGCAAUGAACAUGAGGAUCACCCAUGUUUCUACCCCUCAGCGCACGGCGAGAAGGUGACUUUAGCG” was tested, and the “apparent Kd” value [3] was 12.8 nM and the “apparent Kd” value [4] was 12.3 nM.

For “GCCGCCGGUGCUUCAUUCCCUGAGCGACGGCGAGGACCGGUACGGCCGCCACUCGGCUCGGUACAUGAGGAUCACCCAUGUCUUU”, the “apparent Kd” value [7] was 44.7 nM and the “apparent Kd” value [8] was 54.5 nM.

“GCAAUUUGACGAGGAUAUGGUCUAUUUUUUUACCCAGAAGGCGUCGCCCACAUGAGGAUCACCCAUGUUCAUGGAUAGGAAAUA” was tested, and the “apparent Kd” value [3] was 11.9 nM.

“UGCCAGGCACAGAAGGUAGCGUGUCCUCAAGACAUGAGGAUCACCCAUGUGGAAAGAUUAAGACCUAAGGAUAUGUGUAUCACC” was tested, and the “apparent Kd” value [3] was 143 nM and the “apparent Kd” value [4] was 93.9 nM.

With “GGUGUUACGUCGGCCGCCACUAUACUACAUGAGGAUCACCCAUGUCAUCCCUUCAAUUGGUAGCCUAGGACCGGGACAGAAUUCG” the “apparent Kd” value [7] was 43.4 nM and the “apparent Kd” value [8] was 47.2 nM.

With “UCAUUGAGAGUCAUCCAGCGUUAAUGGGAUACCAGAGUUCUUUUACUCCCUUGGCAGCCCGGAACAUGAGGAUCACCCAUGUCUG” the “apparent Kd” value [5] was 34.9 nM and the “apparent Kd” value [6] was 80.8 nM.

For “CCAGGUUGAAUAGGAUAUCGAGUCCGUCACAUGAGGAUCACCCAUGUAUGCCAAGCUAGAGCGUGCGAGAAGGAUUAGGCCAUC”, the “apparent Kd” value [2] was 15.5 nM.

“CCGAUAAUCAAACAUGAGGAUCACCCAUGUUCUGGACGGUUCGAGGAUAUGGCACAAGGUAUCUUCCAGAAGGCGAGCCGGUGA” was tested, and the “apparent Kd” value [1] was 8.04 nM and the “apparent Kd” value [2] was 5.98 nM.

“UCCAUACGGUAGGAUAUAUGUACCCAGAAGGGCAUAGAAGGACCCACAUGAGGAUCACCCAUGUUCCUUUGGUG” was tested, and the “apparent Kd” value [3] was 24.4 nM and the “apparent Kd” value [4] was 30.5 nM.

“GCCACGCUAGAAGGAUAUUUGCCAUAAGUACGGAAAGAAGGUCUCGCCGGAUCGAACAUGAGGAUCACCCAUGUGUGGGUCAGA” was tested, and the “apparent Kd” value [1] was 43.8 nM and the “apparent Kd” value [2] was 26 nM.

In the case of “AGUCCUCUGUACCCUGAUGCCCUCACUUUACGAGGACCGGUACGGCCGCCACUCGAAUCCCAACAUGAGGAUCACCCAUGUCGAC”, the “apparent Kd” value [7] is reported as 34.8 nM and the “apparent Kd” value [8] is reported as 39.7 nM.

For “AGCUAUUUUUGGGAGGAUAUUAUGAGCAGUACAUGAGGAUCACCCAUGUUAGUAAUAUACAUUGGUAAGAAGGCCCAAUCAUAAGG”, the “apparent Kd” value [1] was 34.6 nM and the “apparent Kd” value [2] was 25.1 nM.

With “GACAUGGGACAGAAGGCGCGUCACAUUUUUAUGCGAGGAUAUGUCACUACAUGAGGAUCACCCAUGUGAGUUGGGAUCUCGAAA” the “apparent Kd” value [3] was 26.5 nM and the “apparent Kd” value [4] was 64.1 nM.
